SR-BI HDL uptake – inhibitors of SR-BI mediated HDL lipid uptake, primary screen, ldlA[mSR-BI] cells, fluorescence, single point; Scavenger receptor class B member 1 (Mus musculus), Q61009; ldlA[mSR-BI] CHO cells, DiI-HDL uptake fluorescence, 3 h; inhibition, % at 12.5 µM; hit rate 0.96% among 320,000; AID 488896, 2010;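 active means mean replicate inhibition of at least 70% and a set share of replicates each scoring 70 or more; inconclusive means meets just one of the two criteria; inactive means fails both criteria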
Target sequence (Q61009 whole entry, looked up): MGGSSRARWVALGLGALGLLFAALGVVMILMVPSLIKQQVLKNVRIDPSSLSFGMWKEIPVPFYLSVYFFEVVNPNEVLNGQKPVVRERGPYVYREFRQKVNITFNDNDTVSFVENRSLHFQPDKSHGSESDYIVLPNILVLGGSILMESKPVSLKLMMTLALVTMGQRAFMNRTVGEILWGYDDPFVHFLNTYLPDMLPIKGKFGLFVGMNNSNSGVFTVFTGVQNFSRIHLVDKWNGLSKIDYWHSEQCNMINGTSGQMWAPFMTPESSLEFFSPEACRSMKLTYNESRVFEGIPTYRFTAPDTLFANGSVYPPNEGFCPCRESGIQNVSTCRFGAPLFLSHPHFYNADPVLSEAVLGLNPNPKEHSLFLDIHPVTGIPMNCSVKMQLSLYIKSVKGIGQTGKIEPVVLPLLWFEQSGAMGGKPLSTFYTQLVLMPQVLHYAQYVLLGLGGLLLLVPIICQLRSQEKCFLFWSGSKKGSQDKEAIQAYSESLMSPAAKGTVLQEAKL
CAL PDZ FP-1 – CAL PDZ peptide-binding inhibitors, primary screen, biochemical, fluorescence polarization, Cer-tagged CAL PDZ, HTS; purified CAL PDZ, TMR-peptide fluorescence polarization, 1 h; inhibition, % at 20 µM; hit rate 0.02% among 330,000; AID 504414, 2011;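 active means highest replicate inhibition of at least 40%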
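Material – purified CerCALP PDZ construct · Detection – FP readout, S and P plane fluorescence · Measure – percent inhibition from loss of millipolarization · Controls – unlabelled peptide for full inhibition, DMSO wells as neutral · Probe or stimulus – TMR-labelled reporter peptide T*-PRC34 bound in PDZ groove · Times – 1 h at RT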
SR-BI uptake up – activators of SR-BI mediated DiI-HDL uptake, primary screen, ldlA[mSR-BI] CHO cells, DiI fluorescence | 3 h; 100 = double the neutral-control signal | activation, % at 12.5 µM | hit rate 0.096% among 320,000;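 active means mean replicate activation of at least 60% and every replicate at or above 60%; inconclusive means mean or all-replicate condition met, but not both; inactive means mean below 60% and not all replicates reaching 60%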
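System: CHO ldlA[mSR-BI] cells / Medium: HEPES-buffered (25 mM, pH 7.4) F12 plus 0.5% BSA / Probe or stimulus: labelled HDL, 10 µg/mL / Doses: single compound concentration, delivered by pin transfer / Schedule: 3 h, 37 °C / Measured by: DiI fluorescence, bottom read / Measure: cell-associated DiI fluorescence as measure of HDL uptake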
CAL PDZ FP-2 – untagged CAL PDZ binding inhibitors, primary screen, biochemical, fluorescence polarization, HTS; hit rate 0.92% among 300,000; purified CAL PDZ, TMR-peptide fluorescence polarization, 1 h; inhibition, % at 24.9 µM; Golgi-associated PDZ and coiled-coil motif-containing protein (Homo sapiens), Q9HD26;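 active means mean inhibition of at least 30% with at least half of replicates also reaching 30%; inconclusive means no clear call, values can overlap the other calls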
dFosB act-1 – activators of delta FosB homodimer, primary screen, biochemical, fluorescence polarization, TAMRA-CDK5 oligo, single point | purified delta FosB; percent of positive-control signal above neutral wells | activation, % at 25 µM | hit rate 0.99% among 340,000;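 active means mean activation above about 17%, with every replicate also reaching it, limit read from the data, passing the limit was not always enough; inconclusive means only one of the two conditions met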
dFosB act-2 – activators of mouse delta FosB DNA binding, confirmation, biochemical, fluorescence polarization, TAMRA-CDK5 oligo, cherry-picked samples. shares compounds with dFosB act-1. purified delta FosB; normalised: neutral wells 0, positive control 100. 2,400 tested, under 10 active. activation, % at 24.9 µM;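 active means highest replicate activation at or above 34% and every replicate reaching that threshold; inconclusive means meets only one of the two criteria; inactive means meets neither criterion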;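 further: higher polarization means more probe DNA bound by delta FosB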
Large screens that a line does not name were inactive (follow-up assays come after a bar, where shown). An excerpt weighted towards active compounds, which were near 2.8% of everything screened.

COc1ccccc1-c1cc(C(=O)Nc2ccc(F)cc2F)no1	dFosB act-1 25 (no result: CAL PDZ FP-2) | dFosB act-2 inactive
CN1/C(=C/c2cccc[n+]2C)Sc2ccccc21	none
COc1ccc(S(=O)(=O)N(CC(=O)N2CCN(c3ccccc3)CC2)c2ccccc2)cc1	none
O=C1CC(C(=O)Nc2ccc(Cl)c(Cl)c2)S/C(=N\N=C\c2ccco2)N1 (stereo not drawn)	dFosB act-1 32 | dFosB act-2 inactive
CC(C)Cn1c(N)c(/C=N/NC(=O)c2ccc(Cl)cc2)c(=O)n(C)c1=O	dFosB act-1 19 (no result: SR-BI HDL uptake, SR-BI uptake up, CAL PDZ FP-2) | dFosB act-2 inactive
CCn1c(/C=C/N(C(C)=O)c2ccccc2)[n+](CC)c2ccc(Cl)cc21	none
O=C(Cn1nc(-c2ccc3c(c2)OCCO3)ccc1=O)Nc1ccc(-n2cnnn2)cc1	dFosB act-1 81 (no result: CAL PDZ FP-2) | dFosB act-2 inactive
COc1ccc(C(=O)CC(SCC(NC(C)=O)C(=O)O)c2ccc(Cl)cc2)cc1OC (stereo not drawn)	none (no result: SR-BI HDL uptake, SR-BI uptake up)
COc1ccccc1C(=O)NC(=O)COC(=O)Cc1n[nH]c(=O)c2ccccc12	none
Cc1cc(C)cc(C(=O)Nc2ccc(NC(=O)c3cccs3)cc2)c1	dFosB act-1 24.7 | dFosB act-2 inactive
COCCn1cnnc1SCC(=O)Nc1ccc(N2CCCCC2)cc1	none
COc1ccc2nc(N(CCN(C)C)C(=O)c3ccc(C(=O)c4ccccc4)cc3)sc2c1	dFosB act-1 31.0 | dFosB act-2 inactive
CN1/C(=C/C=N/n2cnnc2)C(C)(C)c2ccccc21	dFosB act-1 20 | dFosB act-2 inactive
COc1ccc(-n2nnc3c(=O)n(CC(=O)Nc4ccc5c(c4)OCCO5)cnc32)cc1OC	dFosB act-1 49 | dFosB act-2 inactive
CN1C(=O)/C(=C/c2ccccc2F)Sc2ccc(C(=O)NCC3CCCO3)cc21 (stereo not drawn)	SR-BI HDL uptake inconclusive
COc1ccccc1-c1nnc(SCC(=O)O)n1-c1ccc(C)cc1	none
Cc1ccc(N(C)S(=O)(=O)c2cccc(C(=O)N(C)Cc3cnn(-c4ccccc4)c3)c2)cc1	none
Cc1cc(C)c(NC(=O)CSc2nc3ncc(Br)cc3[nH]2)c(C)c1	dFosB act-1 30 | dFosB act-2 inactive
C/C(=C\C=C(C#N)C#N)c1cc(C#N)c(N)o1	dFosB act-1 84 | dFosB act-2 inconclusive
Cc1ccccc1OCC(=O)Nc1ccc([N+](=O)[O-])cc1	none
COc1ccccc1OCC(=O)Nc1c2c(nn1-c1ccccc1)CS(=O)(=O)C2	none
O=C(Nc1ccc2c(c1)CCCN2C(=O)c1ccccc1)c1ccccc1	none
CC1(c2ccc3ccccc3c2)NC(=O)N(CC(=O)Nc2ncccc2O)C1=O (stereo not drawn)	none
CCOC(=O)CC1C(=O)NCCN1C(=O)c1ccc(Cl)c(Cl)c1 (stereo not drawn)	none
CSc1nc2sc(-c3ccccc3)cc2c(=O)n1N	dFosB act-1 65 | dFosB act-2 inactive
Cc1cccc(NC(=O)CCNC(=O)c2ccc(Br)cc2)c1C	none
O=C(Nc1ncc(Cc2ccccc2Cl)s1)c1ccc(-c2cccc([N+](=O)[O-])c2)o1	dFosB act-1 21.7 | dFosB act-2 inactive
O=C(N/N=C/c1cc([N+](=O)[O-])ccc1Cl)c1ccc2nc[nH]c2c1	dFosB act-1 35 (no result: CAL PDZ FP-2) | dFosB act-2 inactive
COc1ccc(Cl)cc1Nc1nc(-c2sc(NC(=O)CC(C)C)nc2C)cs1	none
COc1ccccc1NC(=O)c1ccc(NC(=O)Cc2n[nH]c(=O)c3ccccc23)cc1	dFosB act-1 25 | dFosB act-2 inactive
O=C1CC(C(=O)Nc2ccccc2)S/C(=N\N=C\c2ccco2)N1 (stereo not drawn)	dFosB act-1 28 | dFosB act-2 inactive
COc1ccccc1C(=O)Nc1nc2cc3c(cc2s1)OCCO3	dFosB act-1 31 | dFosB act-2 inactive
OCCCCCN=c1cc(-c2ccccc2)oc2ccc(Cl)cc12	dFosB act-1 21.5 | dFosB act-2 inactive
Cc1ccc(C)c(NC(=O)CSc2nnc(-c3n[nH]c4ccccc34)o2)c1	dFosB act-1 34 | dFosB act-2 inactive
Cc1ccc(-c2nnn(CC(=O)Nc3ccc(S(=O)(=O)N4CCC(C)CC4)cc3)n2)cc1	dFosB act-1 68.4 | dFosB act-2 inactive
O=C(Cc1ccccc1)Nc1nnc(SCC(=O)NC2CCCC2)s1	none
CC(=O)c1sc(NC(=O)c2ccc(C)c(C)c2)nc1C	dFosB act-1 23.5 | dFosB act-2 inactive
COc1ccccc1/C=[N+](\[O-])C1SC(=S)N(C)C1(C)C (stereo not drawn)	none
CCOc1ccc2nc(N(CCCN(C)C)C(=O)c3ccc4c(c3)CCCC4)sc2c1	dFosB act-1 25.8 | dFosB act-2 inactive
Cc1cc(C)c(NS(=O)(=O)c2ccc(NC(=O)c3cccs3)cc2)c(C)c1	dFosB act-1 26.4 | dFosB act-2 inactive
O=C(Nc1cccnc1Cl)c1cc(-c2ccc(Cl)cc2)on1	none (no result: SR-BI HDL uptake, SR-BI uptake up)
CCOC(=O)c1cc2c(N)c(C(=O)c3ccc(Br)cc3)sc2[nH]c1=O	dFosB act-1 21.9 (no result: SR-BI HDL uptake, SR-BI uptake up, CAL PDZ FP-2) | dFosB act-2 inactive
Oc1ccc(C[C@H]2CNC(=S)N2CC2CCCN2C[C@H](Cc2ccccc2)N2C[C@H](Cc3ccc(O)cc3)N(CCc3ccccc3)C2=S)cc1 (stereo partly drawn)	SR-BI uptake up 108, dFosB act-1 67 | dFosB act-2 inactive
Cc1ccc(-n2nnnc2SCC(=O)N(CC(C)C)c2c(N)n(CC(C)C)c(=O)[nH]c2=O)cc1	none
COc1cccc(Oc2coc3cc(OC(=O)N4CCOCC4)ccc3c2=O)c1	none
COc1cccc(NC(=O)Cc2csc(NC(=O)Nc3ccccc3OC)n2)c1	none
O=C(N/N=C/c1ccc(OC(=O)c2cccs2)cc1)c1cccc(F)c1	dFosB act-1 61.3 (no result: CAL PDZ FP-2) | dFosB act-2 inactive
CNc1c(NS(=O)(=O)c2ccc3c(c2)CCCC3)c(=O)oc2ccccc12	dFosB act-1 37 | dFosB act-2 inactive
CCc1nnc(N/N=C/c2cc(Br)c(O)cc2O)n1N	none
O=C(NCc1ccc2c(c1)OCO2)Nc1cccc(Cl)c1	none
